Article PMC5525105 (ACS Chemical Biology, 2017)

T1: rGBA (Homo sapiens, UniProt P04062, R534H)
T1 sequence (P04062 40-536 R534H): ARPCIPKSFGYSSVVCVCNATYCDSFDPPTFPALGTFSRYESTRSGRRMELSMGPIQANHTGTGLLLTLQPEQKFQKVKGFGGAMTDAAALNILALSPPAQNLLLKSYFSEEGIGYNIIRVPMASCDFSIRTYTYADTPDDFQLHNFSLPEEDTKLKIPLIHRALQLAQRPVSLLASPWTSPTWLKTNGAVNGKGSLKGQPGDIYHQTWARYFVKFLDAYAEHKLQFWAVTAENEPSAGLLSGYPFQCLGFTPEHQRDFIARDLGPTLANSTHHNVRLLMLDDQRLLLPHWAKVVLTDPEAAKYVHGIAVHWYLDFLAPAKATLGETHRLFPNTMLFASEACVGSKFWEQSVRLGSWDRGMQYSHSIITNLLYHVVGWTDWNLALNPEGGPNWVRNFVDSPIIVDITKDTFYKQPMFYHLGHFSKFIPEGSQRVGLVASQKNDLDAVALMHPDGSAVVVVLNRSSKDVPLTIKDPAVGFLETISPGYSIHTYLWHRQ

T2: wild-type GBA (Homo sapiens, UniProt P04062)
T2 sequence (P04062 40-536): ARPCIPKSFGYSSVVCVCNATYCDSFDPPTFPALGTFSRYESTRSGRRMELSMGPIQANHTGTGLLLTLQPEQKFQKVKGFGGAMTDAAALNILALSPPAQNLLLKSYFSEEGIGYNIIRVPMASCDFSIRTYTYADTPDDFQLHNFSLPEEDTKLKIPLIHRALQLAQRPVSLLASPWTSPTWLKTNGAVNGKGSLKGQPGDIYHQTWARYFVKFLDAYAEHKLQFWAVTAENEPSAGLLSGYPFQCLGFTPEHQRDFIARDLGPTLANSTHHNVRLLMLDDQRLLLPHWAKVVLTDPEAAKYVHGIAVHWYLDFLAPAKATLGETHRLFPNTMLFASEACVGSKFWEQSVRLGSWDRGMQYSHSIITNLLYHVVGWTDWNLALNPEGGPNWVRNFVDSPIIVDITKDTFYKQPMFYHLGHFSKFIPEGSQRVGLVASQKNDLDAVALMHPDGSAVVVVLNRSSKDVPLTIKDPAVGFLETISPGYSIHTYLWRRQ


How the values were obtained:
[1] = target: T1, rGBA; assay: Limited proteolysis of rGBA with trypsin; conditions: for rGBA remaining intact after tryptic digestion: 90 min of incubation with trypsin
[2] = test system: wild-type and N370S GBA; assay: In situ treatment of fibroblasts with IFG 1 or fluoro 3 for 12 days; assay type: cell-based, human; conditions: wild-type and homozygous N370S GBA fibroblasts
[3] = target: T1, rGBA; assay: Thermal stability of rGBA by tryptophan fluorescence decay; assay type: binding
[4] = test system: GBA; conditions: neutral pH; cited from earlier work
[5] = test system: GBA L444P mutant; conditions: mice, oral administration; cited from earlier work
[6] = target: T2, wild-type GBA; assay: In situ stabilization of GBA in wild-type fibroblasts; assay type: cell-based; conditions: wild-type cells, 100 nM ABP 5 or 100 μM leupeptin, up to 12 days
Summary of the method: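 Confluent wild-type skin fibroblasts were cultured 0–12 days with 100 nM red β-epoxide probe, 100 μM leupeptin, or both, with medium refreshed […]. Lysates were made in pH 6.5 phosphate/Triton with protease inhibitors. Without in situ probe, 10 μg protein was labeled 1 h at 37 °C with 100 nM green probe at pH 5.2. Analysis was SDS-PAGE fluorescence, Coomassie staining and anti-GBA (8E4) western blot, then densitometry.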

[7] = Time-dependent decay of rGBA activity at 37 °C; assay type: physicochemical
[8] = target: T1, rGBA; assay: Tryptophan emission fluorescence spectra of rGBA; conditions: λEX 295 nm, pH 7.4, free or in complex with inhibitor
[9] = Thermal unfolding of free rGBA by circular dichroism; assay type: physicochemical; conditions: circular dichroism 222 nm

Row | rGBA remaining intact after tryptic digestion [1] [%] | increase of Tm of rGBA ([3]; pH 5.2, saturating inhibitor concentration) | stabilization of GBA [6] | maximum emission of rGBA tryptophan fluorescence [8] [nm] | Molecule | concentration at which stabilizing effect became evident [2] | concentration of maximal stabilizing effect ([2]; highest concentration tested) [µM] | increase in thermal stability of GBA [4] [°C] | increase of GBA L444P mutant activity [5] | sensitivity of rGBA to tryptic digestion over 90 min ([1]; pH 5.2, trypsin/rGBA 1/10 (w/w)) | rGBA degraded by trypsin within 60 min ([1]; pH 7.4, trypsin/rGBA 1/10 (w/w)) | Tm of rGBA ([3]; pH 5.2, no inhibitor) [°C] | activity of rGBA over time ([7]; pH 5.2, 37 °C) | half-life of rGBA activity ([7]; pH 7.4, 37 °C, residual activity measured at pH 5.2) [min] | apparent Tm ([9]; pH 5.2) [°C] | apparent Tm ([9]; pH 7.4) [°C]
1 | 50 | +5.6 °C | – | – | OC[C@H]1CNC[C@@H](O)[C@@H]1O [IFG 1, isofagomine] | greater than 10 μM | 100 | 8.7 | up to 5 fold | – | – | – | – | – | – | –
2 | – | – | about 3 fold | – | CC(=O)N[C@@H](CC(C)C)C(=O)N[C@@H](CC(C)C)C(=O)N[C@H](C=O)CCCNC(=N)N [leupeptin] | – | – | – | – | – | – | – | – | – | – | –
3 | ~10 | – | – | 336.5 | rGBA: purified recombinant glucocerebrosidase (imiglucerase) from Genzyme (protein, UniProt P04062 40-536, looked up, variant R495H, imiglucerase) Lysosomal acid …: ARPCIPKSFGYSSVVCVCNATYCDSFDPPTFPALGTFSRYESTRSGRRMELSMGPIQANHTGTGLLLTLQPEQKFQKVKGFGGAMTDAAALNILALSPPAQNLLLKSYFSEEGIGYNIIRVPMASCDFSIRTYTYADTPDDFQLHNFSLPEEDTKLKIPLIHRALQLAQRPVSLLASPWTSPTWLKTNGAVNGKGSLKGQPGDIYHQTWARYFVKFLDAYAEHKLQFWAVTAENEPSAGLLSGYPFQCLGFTPEHQRDFIARDLGPTLANSTHHNVRLLMLDDQRLLLPHWAKVVLTDPEAAKYVHGIAVHWYLDFLAPAKATLGETHRLFPNTMLFASEACVGSKFWEQSVRLGSWDRGMQYSHSIITNLLYHVVGWTDWNLALNPEGGPNWVRNFVDSPIIVDITKDTFYKQPMFYHLGHFSKFIPEGSQRVGLVASQKNDLDAVALMHPDGSAVVVVLNRSSKDVPLTIKDPAVGFLETISPGYSIHTYLWHRQ | – | – | – | – | shows resistance to tryptic digestion | about 40% | 55.2 | preserved | 30 | 61 | 57
